Our source for the inhibition and Activity values is ChEMBL document CHEMBL5380846, “2-Aminobenzoxazole Derivatives as Potent Inhibitors of the Sphingosine-1-Phosphate Transporter Spinster Homolog 2 (Spns2)” (J Med Chem, 2023).

As a reminder, the inhibition is the drop in the measured response relative to a control, in per cent.

The source made the active and inactive calls. No cut-off for these calls is given here.

For one test, the target named is T1, Sphingosine-1-phosphate transporter SPNS2 (Mus musculus) (UniProt Q91VM4).
T1 sequence (whole entry): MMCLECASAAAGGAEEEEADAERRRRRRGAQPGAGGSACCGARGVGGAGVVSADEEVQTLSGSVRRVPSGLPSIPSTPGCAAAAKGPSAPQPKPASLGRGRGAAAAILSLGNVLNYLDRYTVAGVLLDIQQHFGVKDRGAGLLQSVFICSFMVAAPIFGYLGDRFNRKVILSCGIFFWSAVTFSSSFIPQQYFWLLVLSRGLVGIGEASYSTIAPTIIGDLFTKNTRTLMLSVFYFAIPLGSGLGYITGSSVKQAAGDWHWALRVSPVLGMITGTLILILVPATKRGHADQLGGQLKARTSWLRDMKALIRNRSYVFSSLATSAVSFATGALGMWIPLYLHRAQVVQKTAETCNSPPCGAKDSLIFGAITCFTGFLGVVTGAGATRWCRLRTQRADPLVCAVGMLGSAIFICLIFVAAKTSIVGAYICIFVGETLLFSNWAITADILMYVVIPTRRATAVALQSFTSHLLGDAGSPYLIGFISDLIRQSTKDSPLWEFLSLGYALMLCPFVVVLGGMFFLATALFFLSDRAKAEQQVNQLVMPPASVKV
The test is described as follows: Inhibition of mouse Spns2 expressed in Hela cells assessed as S1P release at 1 uM incubated for 18 to 20 hrs by LC-MS/MS analysis relative to control. The class given is cell-based. To be noted: time 18-20 hrs. In short, it runs like this: (§1)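 HeLa cells stably transfected (G418 selection) with mouse Spns2, grown to near confluence. Medium was replaced with RPMI 1640 containing 0.2% fatty acid-free BSA, 1 mM 4-deoxypyridoxine, 2 mM NaF and 0.2 mM Na3VO4. Compound was added to duplicate wells (0-2 μM) for 18–20 h. Medium S1P was measured by LC-MS/MS against d7-S1P and expressed as % inhibition versus no-inhibitor control.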
Turning to `CCCCCCCCCCc1ccc2oc(N[C@H]3CCCNC3)nc2c1`, the inhibition turned out to be 50%. On the same count and under the same terms, as for `CCCCCCCCCCc1ccc2oc(NC[C@H]3CCCNC3)nc2c1`, the figure is 2%.

Take `CCCCCCCCCCc1ccc2oc(NCCCN)nc2c1`: the inhibition amounted to 15%. As for `CCCCCCCCCCc1ccc2oc(NC[C@@H]3CCCNC3)nc2c1`, the inhibition amounted to 32%. Same read-out and setting: the result for `CCCCCCCCCCc1ccc2oc(N[C@@H]3CCNC3)nc2c1` reads 47%. Same read-out and setting: the result for `CCCCCCCCCCc1ccc2oc(NC[C@H]3CCNC3)nc2c1` reads 87%. The same measure, in the same setting: as for `CCCCCCCCCCc1ccc2oc(N(C)CCN)nc2c1`, the figure is 0%; as for `CCCCCCCCCCc1ccc2oc(N3CC[C@@H](N)C3)nc2c1`, 4%. Turning to `CCCCCCCCCCc1ccc2oc(N(CCN)CCN)nc2c1`, the inhibition came out at 25%. The same measure, in the same setting: as for `CCCCCCCCCCc1ccc2oc(CCCN)nc2c1`, the figure is 40%; as for `CCCCCCCCCCc1ccc2oc(NC[C@@H]3CCNC3)nc2c1`, 50%. Regarding `CCCCCCCCCCc1ccc(-c2noc(CCCN)n2)cc1`, the inhibition was found to be 44%.

Consider `CCCCCCCCCCc1ccc2oc(NCCCCCN)nc2c1`, for which the inhibition is 35%. The same measure, in the same setting: as for `CCCCCCCCCCc1ccc2oc(N3CC[C@H](N)C3)nc2c1`, the figure is 1%; as for `CCCCCCCCCCc1ccc2oc(N3CCNCC3)nc2c1`, 18%.

With `CCCCCCCCCCc1ccc2oc(N[C@H]3CCNC3)nc2c1`, the inhibition was 75%. Still for that read-out and setting: as for `CCCCCCCCCCc1ccc2oc(CCCCCN)nc2c1`, the figure is 25%. For `CCCCCCCCCCc1ccc2oc(NC[C@H]3CCCN3)nc2c1`, the inhibition is 0%.

Take `CCCCCCCCCCc1ccc2oc(CCN)nc2c1`: the inhibition turned out to be 5%. For `CCCCCCCCCCc1ccc2oc(N[C@@H]3CCCNC3)nc2c1`, the inhibition turned out to be 63%. Still for that read-out and setting: as for `CCCCCCCCCCc1ccc2oc(NC3CNC3)nc2c1`, the figure is 20%. On the same count and under the same terms, the result for `CCCCCCCCCCc1ccc2oc(CCCCN)nc2c1` reads 0%; that for `CCCCCCCCCCc1ccc2oc(NC3CCNCC3)nc2c1`, 54%. On to `CCCCCCCCCCc1ccc2oc(NC[C@@H]3CCCN3)nc2c1`, for which the inhibition amounted to 6%. Take `CCCCCCCCCCc1ccc2oc(NCCN)nc2c1`: the inhibition worked out at 16%. The same measure, in the same setting: the result for `CCCCCCCCCCc1ccc2oc(NCCCCN)nc2c1` reads 32%; that for `CCCCCCCCCCc1ccc2oc(NCC3CCNCC3)nc2c1`, 14%.

The target of another test is T1, Sphingosine-1-phosphate transporter SPNS2 (Mus musculus). As to the kind of experiment: Inhibition of mouse Spns2 expressed in Hela cells assessed as S1P release at 0.3 uM incubated for 18 to 20 hrs by LC-MS/MS analysis relative to control. It is filed as cell-based. To be noted: time 18-20 hrs. In short, it runs like this:
as §1
For the compound `CCCCCCCCCc1ccc2oc(NC[C@H]3CCNC3)nc2c1`, the inhibition turned out to be 77%. The same measure, in the same setting: the result for `CCCCCCCCCCCc1ccc2oc(NC[C@H]3CCNC3)nc2c1` reads 52%; that for `CCCCCCCCc1ccc2oc(NC[C@H]3CCNC3)nc2c1`, 42%; that for `CCCCCCCCCCc1ccc2oc(NC[C@H]3CCNC3)nc2c1`, 56%.

For `CCCCCCCCCCc1ccc2[nH]c(NC[C@H]3CCNC3)nc2c1`, the inhibition was found to be 34%. Still for that read-out and setting: the result for `CCCCCCCCCCc1ccc(-c2noc(CCCN)n2)cc1` reads 30%; that for `CCCCCCCCCCCCc1ccc2oc(NC[C@H]3CCNC3)nc2c1`, 36%.

For a further test, the system named is Mus musculus. As to the kind of experiment: Decrease in plasma S1P level in mouse C57BL/6j at 10 mg/kg, ip measured after 4 hrs by LC-MS/MS analysis. The class given is functional, organism-based.
Details: not given
A digest of the protocol: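 Female C57BL/6j mice were injected IP at 10 mg/Kg, or with vehicle (PEG400/ethanol/solutol/water). Plasma was taken 4 h post dose. S1P was quantified by LC-MS/MS after TCA precipitation with a d7-S1P internal standard and methanol extraction. Comparison was by t-test.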
`CCCCCCCCCCc1ccc2oc(NC[C@H]3CCNC3)nc2c1`: the result was inactive.

The subject of the next test is Mus musculus. As to the kind of experiment: Decrease in circulating lymphocyte count in mouse C57BL/6j blood at 10 mg/kg, ip […].
Details: not given
With `CCCCCCCCCCc1ccc2oc(NC[C@H]3CCNC3)nc2c1`, the result was Active.
